Screening results from PubChem.
Shown are actives, neighbours in structure and some others; about 2.4% of the full set was active somewhere.
pCIP destab – p/CIP protein destabilization; Q05BA5; F442A p/CIP-EGFP cells, EGFP fluorescence, 16 h; decrease of EGFP signal, % at 10 µM; hit rate 0.01% among 290,000;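 active = EGFP signal decrease of at least 30% at 10 µM or well 3 SD below plate mean, unless failing retest; inactive = the rest, including hits failing retest or dose response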
PP5 primary – inhibitors of human protein phosphatase 5 (PP5); P53041; purified PP5c, OMFP substrate fluorescence; inhibition, % at 6.7 µM; hit rate 0.18% among 320,000;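 active = inhibition above the campaign's mean inhibition across all tested compounds plus 3 SD, cut at about 9.5% in these data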;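 note: 0% = DMSO only and 100% = 100 µM cantharidin control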
Target sequence (P53041 whole entry, looked up): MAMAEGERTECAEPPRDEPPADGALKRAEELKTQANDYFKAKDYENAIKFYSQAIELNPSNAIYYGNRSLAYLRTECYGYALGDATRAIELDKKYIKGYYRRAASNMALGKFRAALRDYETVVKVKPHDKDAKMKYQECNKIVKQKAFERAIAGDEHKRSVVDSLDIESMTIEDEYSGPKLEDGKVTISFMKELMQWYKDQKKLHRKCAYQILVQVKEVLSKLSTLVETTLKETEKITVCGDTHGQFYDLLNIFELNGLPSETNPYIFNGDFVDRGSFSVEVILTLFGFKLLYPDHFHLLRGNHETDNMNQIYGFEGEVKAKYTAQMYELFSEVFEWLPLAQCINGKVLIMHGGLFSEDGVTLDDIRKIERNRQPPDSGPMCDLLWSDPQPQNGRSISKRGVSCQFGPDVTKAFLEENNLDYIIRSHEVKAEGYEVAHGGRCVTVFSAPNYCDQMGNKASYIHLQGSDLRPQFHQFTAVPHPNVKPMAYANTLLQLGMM
T cruzi repl – blocks replication of Trypanosoma cruzi | T. cruzi beta-gal in NIH3T3, luminescence, 90 h | inhibition, % (concentration not given with the values) | hit rate 1.4% among 300,000;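 active = mean inhibition across valid replicates above about 55%, limit read from the data; inconclusive = mean below that limit but half or more replicates reach it; inactive = mean below it, under half of replicates reach it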;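 note: signal also drops with host cell toxicity which is not excluded here; 0% = plate median of DMSO wells and 100% = zero luminescence signal; higher percent means less beta-gal luminescence so fewer parasites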
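System – NIH/3T3 host cells with β-galactosidase reporter T. cruzi · Doses – single 50 nL compound addition per well in DMSO · Reagent – 5000 T. cruzi trypomastigotes/well · Medium – Low-serum DMEM with 2% FBS · Timing – ≥90 h infection period, 3 h prior cell attachment · Evaluation – parasite load inhibition, % · Technique – GalScreen luminescence, 60 min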
Cardio protect – myocardial damage modulation in H9c2 cells; H9c2 cardiomyocytes, H2O2 injury protection, ATPLite, 2 h; protection from H2O2 cell death, % at 20 µM; hit rate 0.63% among 360,000; AID 588492;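 active = compounds giving at least 50% protection of heart cells from peroxide-induced death in the single-dose screen, raw or plate-pattern-corrected value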;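 note: 0% = DMSO wells with peroxide and 100% = DMSO wells without peroxide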
Fh CTSL1 inh – cathepsin L1 inhibition, PFM18AAP counter-screen. recombinant F. hepatica cathepsin L1, Z-Leu-Arg-MCA fluorescence. hit rate 0.49% among 300,000. inhibition, % at 5.96 µM;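 active = inhibition above the mean of all tested compounds plus 3 SD, set per screening campaign, cut at about 17% in these data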;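 note: 0% = plate median of test compound wells and 100% = 1 µM Z-Phe-Ala-diazomethylketone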
GASC-1 inh – human JMJD2C demethylase inhibition. Q9H3R0. GST-JMJD2C(1-420) H3K9me3 demethylation, DELFIA europium. inhibition, % at 2.35 µM. hit rate 0.069% among 330,000. AID 2099;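 active = more than half of a compound's replicate wells show inhibition beyond 50%, single wells judged on their own value; inconclusive = some, but no more than half, of replicates pass 50% inhibition; inactive = no replicate passes 50% inhibition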;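 note: signal counts dimethyl H3K9 product captured on neutravidin plate; 0% = median of DMSO wells and 100% = 0.3 times that DMSO median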
Active calls of the source: *; ? = inconclusive; nt = not tested or not shown.

SMILES | pCIP destab | PP5 primary | T cruzi repl | Cardio protect | Fh CTSL1 inh | GASC-1 inh
Cc1ccsc1C(=O)N(C)CC(=O)N(CC(C)C)c1c(N)n(CC(C)C)c(=O)[nH]c1=O | nt | 0 | 1 | 6 | 0 | -10
CC(=O)C1=NN(c2ccccc2)C(c2ccc3c(c2)OCO3)N1c1ccc(N2CCOCC2)cc1 (configuration not stated) | 2 | 1 | 25 | -7 | -6 | -5
O=C1C(SCCO)=C(SCCO)C(=O)c2ccccc21 | nt | 9 | nt | -46 | 79* | 25
C[C@H]1CN([C@@H](C)CO)C(=O)CCCn2nncc2CO[C@@H]1CN(C)Cc1cccc(C(=O)O)c1 | nt | nt | nt | 2 | nt | nt
O=C(NCCC(=O)N1CCN(S(=O)(=O)c2ccc(Cl)cc2)CC1)Nc1ccccc1 | nt | nt | nt | 3 | nt | nt
Cc1cccc2c1Sc1ccc(Cl)cc1CC2N1CCNCC1 (configuration not stated) | nt | 3 | 63* | nt | -1 | -9
CCCNC(=O)c1ccc2c(=O)c(O)c(-c3ccc(F)cc3)[nH]c2c1 | 6 | 0 | -15 | 57* | 3 | 2
CC(C)CC(C(=O)NC1CCCCC1)N(Cc1cccs1)C(=O)c1snc(C(N)=O)c1N (configuration not stated) | -6 | -1 | 18 | 51* | 1 | -4
COc1cccc(/C=N/NC(=O)c2oc3nc(-c4ccccc4)cc(-c4ccco4)c3c2N)c1 | -18 | 3 | -7 | 56* | -1 | -29
Cc1cc(C)c(C#N)c(SCC(=O)NC(C)(C)C)n1 | -2 | 0 | 1 | -2 | 2 | -8
CCCN(CCC)S(=O)(=O)c1ccc(C(=O)Nc2nnc(-c3cc(OC)cc(OC)c3)o2)cc1 | 7 | -2 | 58* | 54* | -2 | 5
CC(/C=C/C=C/c1ccccc1)=N\NC(=O)c1cccnc1 | 8 | 2 | -19 | 28 | 22* | 2
S=C(NCc1ccccc1)N1CCn2cccc2C1c1ccncc1 (configuration not stated) | 8 | 3 | 13 | 5 | 5 | -11
O=C(/C=C/c1ccccc1)NC(NC(=S)Nc1ccc(Cl)cc1)C(Cl)(Cl)Cl (configuration not stated) | 2 | 2 | 72* | -22 | 2 | -2
CCOC(=O)c1cccc(NC(=O)CSc2nc3ccccc3c(=O)n2CC)c1 | 1 | 1 | 34 | 9 | -1 | -24
COc1ccc(CCN2CC(C(=O)N3CCCCCC3)CCC2=O)cc1 (configuration not stated) | -9 | 2 | -6 | -1 | 4 | -13
COc1cccc(CN(C(=O)Cc2c[nH]c3ccccc23)C(C(=O)NC2CCCCC2)c2cccs2)c1 (configuration not stated) | -19 | 7 | 55* | 32 | 1 | 0
O=C(NNc1c2ccccc2nc2ccccc12)c1cccc(O)c1 | -3 | 0 | -12 | 51* | 2 | 5
CCOc1ccc(Nc2nc(N)nc(CSC(=S)N3CCOCC3)n2)cc1 | 8 | 4 | 5 | -4 | 18* | -11
CCOc1ccccc1OCCCC(=O)NNC(=O)c1ccc(F)cc1 | nt | nt | nt | 2 | nt | nt
COc1cccc(-c2ncc3ccccc3c2COC(=O)CCCC(=O)O)c1 | nt | -1 | nt | 12 | nt | -2
CCN(CC)C(=O)C1=C(C)N(Cc2ccccc2)C(=O)C(CC(=O)NCc2cccs2)C1 (configuration not stated) | nt | nt | nt | -1 | nt | nt
CCNC(=O)c1ccc2c(c1)S(=O)(=O)c1ccccc1C2=O | 3 | 1 | -9 | 7 | 2 | 51*
COc1cccc(-c2cc(C(=O)Nc3ccc(N(C)C(C)=O)cc3)c3cc(Br)ccc3n2)c1 | nt | 2 | 61* | 17 | -1 | 3
Cc1ccn(CC(=O)N/N=C/c2cc([N+](=O)[O-])ccc2O)n1 | -9 | -2 | 0 | 67* | 4 | -2
SMILES | pCIP destab | PP5 primary | T cruzi repl | Cardio protect | Fh CTSL1 inh | GASC-1 inh
CC(C)C(=O)NC(Nc1cc(C(F)(F)F)ccc1Cl)C(Cl)(Cl)Cl (configuration not stated) | -4 | 3 | 11 | -11 | 14 | 1
COc1ccc(CN2CCN(Cc3cc4ccccc4o3)CC2CCO)cc1C (configuration not stated) | -9 | 0 | 55* | 0 | 2 | 5
O=C(C1CC(=O)N(c2ccc(F)c(Cl)c2)C1)N1CCOCC1 (configuration not stated) | nt | nt | nt | -3 | nt | nt
N#Cc1cc(N2CCCCC2)c([N+](=O)[O-])cc1C#N | -18 | 4 | -4 | 9 | -7 | 14
O=C(NCCN1CCOCC1)/C(=C\c1ccccc1Cl)NC(=O)c1ccccc1 | -14 | 1 | -7 | 1 | 19* | 23
CC(C)CN1CC(COCc2ccccc2)Oc2ccccc2S1(=O)=O (configuration not stated) | nt | nt | nt | -19 | nt | nt
CCOC(=O)c1c(NC(=O)CN2CCCCC2)sc2c1CCN(C(=O)OCC)C2 | 3 | 2 | 60* | -5 | 5 | 9
COc1ccc(-c2cc(NC=O)c3ncc(-c4ccc(C(C)=O)cc4)n3c2)cc1OC | nt | nt | nt | 47 | nt | nt
N#CC1(N2CCN(C(=O)c3ccccc3)CC2)CCCCC1 | 2 | -1 | 2 | -1 | 2 | 7
CCc1ccccc1NC(=O)NC1CC2CCC(C1)N2Cc1cccs1 (configuration not stated) | 11 | 2 | -9 | 2 | 4 | 0
CCN(CC)S(=O)(=O)c1cccc(-n2c(O)c(C=Nc3ccccc3C(=O)O)c3ccccc3c2=O)c1 | -6 | -2 | 72* | 20 | 5 | 1
C#CCOCCOCCOCCNc1nc(N2CCN(C(=O)[C@H]([C@@H](C)CC)n3cc([C@@H](N)CC(C)C)nn3)CC2)nc(N2CCN(C(=O)[C@H](CCCCN)n3cc([C@@H](N)CC(C)C)nn3)CC2)n1 | -6 | 1 | -13 | nt | 10 | -24
O=C(NCCC1=CCCCC1)c1ccc2c(c1)N(Cc1ccccc1)C(=O)CS2 | -15 | 3 | 56* | -4 | 4 | -5
S=c1[nH]nc(C2CCCCC2)n1/N=C/c1cccc(Cl)c1Cl | 7 | nt | 7 | -14 | nt | 2
Cc1ccc(C(=O)CC(=O)COc2ccc(Cl)cc2)cc1 | 3 | 0 | 4 | 72* | -1 | 34
COc1ccc(N2CC(C(=O)Nc3ccncc3)CC2=O)cc1 (configuration not stated) | -10 | -1 | -5 | -1 | -3 | -13
O=P(O)(Cc1ccccc1)c1ccccc1 | nt | nt | nt | -3 | nt | nt
O=C(CCl)Nc1cc(-c2ccccc2)nn1-c1ccccc1 | -2 | 4 | 13 | 1 | 68* | 1
